Activity calls are given as the source filed them.
Assays:
[1] = species on record: Rattus norvegicus; assay: Displacement of [3H]BTX-B from VGSC site 2 in rat forebrain membranes at 40 uM incubated at 37 degC for 60 mins; assay type: cell membranes; conditions: Brain, Membrane
[2] = tested on: Rattus norvegicus; assay: Antinociceptive effect in Sprague-Dawley rat model of sciatic nerve constriction-induced neuropathic pain model assessed as […] to von Frey filaments applied to affected hind paw at 30 mg/kg, sc measured 2 hrs post dose; assay type: functional, organism-based; set-up: dose 30 mg/kg
[3] = Drug localization in Sprague-Dawley rat dorsal root ganglions at 100 uM using dansylated compound by two photon confocal microscopy; assay type: ADME, tissue-based, Dorsal root ganglion
[4] = molecular target: Sodium channel protein type 2 subunit alpha (Homo sapiens) (UniProt Q99250); assay: Inhibition of human NaV1.2 expressed in HEK293 cells at 10 uM using sodium currents elicited through depolarizing step from holding potential of -100 mV to +10 mV for 25 ms at 15 s intervals by whole cell patch clamp method; assay type: cell-based
Outline: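 HEK293 cells stably expressing hNav1.2 were studied by whole-cell patch clamp at 20–22 °C with at least 75% series resistance compensation. Compound came from a 100 mM DMSO stock diluted in perfusion solution (final DMSO at most 0.1%). It was applied after a 3 min control period until current reached steady state. Result expressed as mean percent block ± SEM.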

[5] = tested on: Rattus norvegicus; assay: Antinociceptive effect in Sprague-Dawley rat model of sciatic nerve constriction-induced neuropathic pain model assessed as reduction in threshold to von Frey filaments applied to affected hind paw at 50 mg/kg, sc measured 2 hrs post dose; assay type: functional, organism-based; set-up: dose 50 mg/kg
Outline: (§1)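 Adult female Sprague-Dawley rats (150 g at start) with unilateral sciatic nerve ligation; only animals with significant allodynia were used. Drug dissolved in DMSO and diluted in PEG400 to a 200 mg/ml stock, then diluted in PEG400/PBS and given subcutaneously. Von Frey withdrawal threshold measured by the up-and-down method 2 h post-dose. n = 5 per group, vehicle controls; one-way ANOVA with Tukey post hoc tests.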

[6] = tested on: Rattus norvegicus; assay: Antinociceptive effect in Sprague-Dawley rat model of sciatic nerve constriction-induced neuropathic pain model assessed as reduction in threshold to von Frey filaments applied to affected hind paw at 100 mg/kg, sc measured 2 hrs post dose; assay type: functional, organism-based; set-up: dose 100 mg/kg; outline: as §1
[7] = tested on: Rattus norvegicus; assay: Anticonvulsant effect in Sprague-Dawley rat epileptic model assessed as increase in seizure thresholds at 50 mg/kg, po dosed before seizure induction by maximal electroshock test; assay type: functional, organism-based; set-up: dose 50 mg/kg
[8] = tested on: Rattus norvegicus; assay: Anticonvulsant effect in Sprague-Dawley rat epileptic model assessed as increase in seizure thresholds at 50 mg/kg, po dosed before seizure induction by subcutaneous metrazol seizure threshold test; assay type: functional, organism-based; set-up: dose 50 mg/kg
Outline: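 Rats pretreated orally with 50 mg/kg of test compound, then seizures induced by subcutaneous Metrazol (scMET) injection; testing done through the NINDS anticonvulsant screening program.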

Chain of Sodium channel protein type 2 subunit alpha (Homo sapiens) (Q99250 whole entry, looked up, the tested form may be a part): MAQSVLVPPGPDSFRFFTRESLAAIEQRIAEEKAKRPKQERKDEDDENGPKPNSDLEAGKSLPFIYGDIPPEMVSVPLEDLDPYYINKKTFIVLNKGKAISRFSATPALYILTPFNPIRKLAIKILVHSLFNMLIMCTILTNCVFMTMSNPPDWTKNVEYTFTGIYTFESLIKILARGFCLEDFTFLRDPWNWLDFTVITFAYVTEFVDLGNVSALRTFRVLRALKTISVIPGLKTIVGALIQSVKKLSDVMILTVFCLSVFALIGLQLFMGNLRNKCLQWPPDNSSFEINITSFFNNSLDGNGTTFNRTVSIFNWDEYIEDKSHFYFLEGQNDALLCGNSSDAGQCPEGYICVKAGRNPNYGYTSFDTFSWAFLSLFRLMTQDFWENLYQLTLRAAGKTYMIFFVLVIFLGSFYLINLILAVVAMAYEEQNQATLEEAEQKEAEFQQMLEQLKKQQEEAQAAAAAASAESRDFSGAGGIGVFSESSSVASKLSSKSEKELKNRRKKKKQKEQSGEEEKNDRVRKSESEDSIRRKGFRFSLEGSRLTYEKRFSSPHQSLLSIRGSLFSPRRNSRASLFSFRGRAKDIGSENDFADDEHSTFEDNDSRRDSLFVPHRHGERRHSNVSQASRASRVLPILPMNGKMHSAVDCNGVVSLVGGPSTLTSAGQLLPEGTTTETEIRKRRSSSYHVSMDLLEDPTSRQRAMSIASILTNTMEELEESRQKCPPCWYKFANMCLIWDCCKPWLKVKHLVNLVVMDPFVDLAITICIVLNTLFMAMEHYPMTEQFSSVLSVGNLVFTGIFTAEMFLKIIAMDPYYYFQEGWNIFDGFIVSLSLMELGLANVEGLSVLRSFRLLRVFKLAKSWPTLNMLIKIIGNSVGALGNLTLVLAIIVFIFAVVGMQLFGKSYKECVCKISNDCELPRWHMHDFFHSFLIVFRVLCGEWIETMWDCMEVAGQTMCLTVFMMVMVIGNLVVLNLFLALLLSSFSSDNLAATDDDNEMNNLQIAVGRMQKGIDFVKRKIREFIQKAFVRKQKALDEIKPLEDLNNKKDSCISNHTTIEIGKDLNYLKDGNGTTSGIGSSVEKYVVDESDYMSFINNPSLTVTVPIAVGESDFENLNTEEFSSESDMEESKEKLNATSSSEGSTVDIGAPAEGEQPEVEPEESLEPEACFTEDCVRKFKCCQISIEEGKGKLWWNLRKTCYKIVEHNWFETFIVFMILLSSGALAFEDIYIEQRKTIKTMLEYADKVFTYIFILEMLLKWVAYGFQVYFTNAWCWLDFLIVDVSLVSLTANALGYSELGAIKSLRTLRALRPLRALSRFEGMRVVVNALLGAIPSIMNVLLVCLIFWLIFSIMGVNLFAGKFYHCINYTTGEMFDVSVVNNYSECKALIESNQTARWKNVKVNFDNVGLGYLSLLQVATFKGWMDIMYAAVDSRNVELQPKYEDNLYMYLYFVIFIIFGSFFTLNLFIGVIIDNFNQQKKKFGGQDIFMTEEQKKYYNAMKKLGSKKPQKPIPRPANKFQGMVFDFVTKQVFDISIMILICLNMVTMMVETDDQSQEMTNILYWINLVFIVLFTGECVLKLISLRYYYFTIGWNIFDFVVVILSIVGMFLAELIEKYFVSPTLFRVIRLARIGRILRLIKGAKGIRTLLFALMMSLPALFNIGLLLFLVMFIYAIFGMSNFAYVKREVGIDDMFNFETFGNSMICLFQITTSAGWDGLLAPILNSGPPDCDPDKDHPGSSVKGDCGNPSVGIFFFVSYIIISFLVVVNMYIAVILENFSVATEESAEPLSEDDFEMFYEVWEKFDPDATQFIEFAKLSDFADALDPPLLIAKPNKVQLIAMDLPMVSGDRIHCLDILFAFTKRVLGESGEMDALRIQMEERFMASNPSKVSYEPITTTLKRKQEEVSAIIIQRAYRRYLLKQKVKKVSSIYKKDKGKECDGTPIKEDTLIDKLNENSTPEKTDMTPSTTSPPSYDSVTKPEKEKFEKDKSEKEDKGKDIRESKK

Compound | inhibition [1] [%] | also measured
C#C/C(=C\CCCCCC)c1cccc(Cl)c1 | 32 | –
C=CCCCCCC1(c2cccc(Cl)c2)NC(=O)NC1=O (centres undefined) | 79 | –
CCCCCCCC(O)(c1cccc(Cl)c1)c1cc(F)cc(OC)c1 (centres undefined) | 56 | –
CCCCCCCC1(c2cccc(Cl)c2)NC(=O)N(Cc2ccccc2)C1=O (centres undefined) | 72 | –
CCCCCCCC(O)(c1cccc(Cl)c1)c1ccccn1 (centres undefined) | 28 | –
O=C1NC(=O)C(CCCCCC2CC2)(c2cccc(Cl)c2)N1 (centres undefined) | 87 | –
CCCCCCCC(O)(c1cccc(Cl)c1)c1cc(C(F)(F)F)cc(C(F)(F)F)c1 (centres undefined) | 8 | –
NCC1(CC(=O)O)CCCCC1 | – | Activity [2]: Active
CN(C)c1cccc2c(S(=O)(=O)NCCCCCC3(c4cccc(Cl)c4)NC(=O)NC3=O)cccc12 (centres undefined) | 86 | Drug uptake [3]: Active; inhibition [4]: 59%; Activity [5]: Active; Activity [6]: Active; Activity [7]: inactive; Activity [8]: inactive
C=CCCCCCC1(c2cccc(Cl)c2)NC(=O)N(CC=C)C1=O (centres undefined) | 72 | –
CCCCCCCC(O)(c1cc(F)cc(F)c1)c1cccc(Cl)c1 (centres undefined) | 35 | –
CCCCCCCC1(c2cccc(Cl)c2)NC(=O)N(Cc2cccc(F)c2)C1=O (centres undefined) | 71 | –
CCCCCCCC(O)(c1cccc(Cl)c1)c1ccc(F)c(F)c1 (centres undefined) | 42 | –
O=C1NC(=O)C(c2ccccc2)(c2ccccc2)N1 [PHENYTOIN] | 28 | Activity [7]: Active; Activity [8]: Active
CCCCCCCC(O)(c1cccc(Cl)c1)c1cccc(OC)c1 (centres undefined) | 51 | –
CCCCCCCC1(c2cccc(Cl)c2)NC(=O)N(CCc2ccccc2)C1=O (centres undefined) | 17 | –
C=CCCCCCC(O)(C(N)=O)c1cccc(Cl)c1 (centres undefined) | 86 | –

Compound | inhibition [1] [%] | also measured
CCCCCCCC1(c2cccc(Cl)c2)NC(=O)N(CC2CC2)C1=O (centres undefined) | 78 | –
CC(C)=CCC/C(C)=C/CC(O)(C(N)=O)c1cccc(Cl)c1 (centres undefined) | 84 | –
CCCCCCCC1(c2cccc(Cl)c2)NC(=O)NC1=O (centres undefined) | 70 | inhibition [4]: 31%; Activity [5]: Active; Activity [6]: Active
O=C1NC(=O)C(CCCCCC2CO2)(c2cccc(Cl)c2)N1 (centres undefined) | 28 | –
CC(C)=CCCC(C)CCC(O)(C(N)=O)c1cccc(Cl)c1 (centres undefined) | 40 | –
CCCCCCCC(O)(C(N)=O)c1cccc(Cl)c1 (centres undefined) | 48 | –
CCCCCCCC1(c2cccc(Cl)c2)NC(SC)=NC1=O (centres undefined) | 51 | –
NC(=O)C(O)(CCCCOCc1ccccc1)c1cccc(Cl)c1 (centres undefined) | 52 | –
C#CC(O)(CCCCCCC)c1cccc(Cl)c1 (centres undefined) | 78 | –
CCCCCCCC1(c2cccc(Cl)c2)C(=O)N=C(SC)N1C (centres undefined) | 18 | –
CCCCCCCC(O)(c1cccc(Cl)c1)c1ccc(C)cn1 (centres undefined) | 41 | –
CCCCCCCC1(c2cccc(Cl)c2)OC(C)(C)OC1=O (centres undefined) | 27 | –
C=CCN1C(=O)NC(CCCCCCC)(c2cccc(Cl)c2)C1=O (centres undefined) | 83 | –
O=C1NC(=O)C(CCCOCc2ccccc2)(c2cccc(Cl)c2)N1 (centres undefined) | 71 | –
CCCCCCCC1(c2cccc(Cl)c2)NC(=S)NC1=O (centres undefined) | 67 | –
C#CCN1C(=O)NC(CCCCCCC)(c2cccc(Cl)c2)C1=O (centres undefined) | 57 | –

Source: ChEMBL document CHEMBL2069248, “Synthesis and biological evaluation of a fluorescent analog of phenytoin as a potential inhibitor of neuropathic pain and imaging agent” (Bioorg Med Chem, 2012)
